Data: ChEMBL document CHEMBL3612019, “Revisiting 1,3,4-Oxadiazol-2-ones: Utilization in the Development of ABHD6 Inhibitors” (Bioorg Med Chem, 2015)
The source made the active and inactive calls. No cut-off for these calls is given here.

Tests used:
[1] = target: T1, Monoglyceride lipase (Homo sapiens, UniProt Q99685); experiment: Inhibition of human MAGL expressed in HEK293 cells pre-incubated for 10 mins before 2-AG substrate addition by HPLC method; assay type: cell-based; details: read-out: IC50
T1 sequence (Q99685 whole entry): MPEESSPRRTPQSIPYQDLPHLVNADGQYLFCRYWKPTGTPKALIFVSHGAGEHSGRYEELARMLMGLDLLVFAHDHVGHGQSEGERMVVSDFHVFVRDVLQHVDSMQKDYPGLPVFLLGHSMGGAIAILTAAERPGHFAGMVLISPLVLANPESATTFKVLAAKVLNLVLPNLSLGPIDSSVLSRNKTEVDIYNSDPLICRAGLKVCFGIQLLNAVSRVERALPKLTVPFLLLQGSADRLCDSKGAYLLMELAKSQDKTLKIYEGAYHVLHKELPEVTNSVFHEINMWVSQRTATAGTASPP
How it was run: (§1)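 Lysates of hMAGL-overexpressing HEK293 cells in 50 mM Tris–HCl pH 7.4 with 1 mM EDTA. After a 10 min preincubation with inhibitor or DMSO, 2-AG was added (final 50 µM) and incubated 10 min at 37 °C. The reaction was stopped and samples centrifuged. Arachidonic acid formation and 2-AG depletion were measured by HPLC. Replicates as for the FAAH assay.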

[2] = target: T2, Fatty-acid amide hydrolase 1 (Mus musculus) (UniProt O08914); experiment: Inhibition of FAAH in mouse whole brain membranes at 32.5 uM incubated for 1 hr by TAMRA-FP probe based competitive activity-based protein profiling assay; assay type: cell membranes; details: Membrane
T2 sequence (whole entry): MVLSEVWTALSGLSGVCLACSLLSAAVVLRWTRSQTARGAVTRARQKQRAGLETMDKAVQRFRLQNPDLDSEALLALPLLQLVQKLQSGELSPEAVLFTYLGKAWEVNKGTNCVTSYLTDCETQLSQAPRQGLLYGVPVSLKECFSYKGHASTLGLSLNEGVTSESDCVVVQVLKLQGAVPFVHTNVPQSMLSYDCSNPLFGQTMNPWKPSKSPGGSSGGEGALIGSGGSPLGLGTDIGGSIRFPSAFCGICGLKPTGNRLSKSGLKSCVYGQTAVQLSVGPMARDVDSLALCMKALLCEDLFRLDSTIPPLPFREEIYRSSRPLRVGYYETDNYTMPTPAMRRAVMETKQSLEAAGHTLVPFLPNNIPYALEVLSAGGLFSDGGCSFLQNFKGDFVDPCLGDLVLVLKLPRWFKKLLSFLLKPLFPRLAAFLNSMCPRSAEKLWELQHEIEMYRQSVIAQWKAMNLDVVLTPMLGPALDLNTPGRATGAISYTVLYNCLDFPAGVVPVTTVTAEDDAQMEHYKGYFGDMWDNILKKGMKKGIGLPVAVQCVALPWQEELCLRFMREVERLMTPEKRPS
How it was run: (§2)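 Competitive ABPP on mouse brain membranes (100 µg) treated 1 h with DMSO or inhibitor. TAMRA-FP labelling then ran 1 h at RT (final probe 2 µM). Reaction was quenched with gel loading buffer and proteins resolved by 10% SDS–PAGE for fluorescent band read-out. WWL70 located the ABHD6 band. Gels are representative of two experiments.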

[3] = target: T3, Monoacylglycerol lipase ABHD6 (Homo sapiens, UniProt Q9BV23); experiment: Inhibition of human ABHD6 expressed in HEK293 cells at 1 uM pre-incubated for 10 mins before 2-AG substrate addition followed by rapid 40 fold compound dilution measured after 60 mins by HPLC method; assay type: cell-based
T3 sequence (Q9BV23 whole entry): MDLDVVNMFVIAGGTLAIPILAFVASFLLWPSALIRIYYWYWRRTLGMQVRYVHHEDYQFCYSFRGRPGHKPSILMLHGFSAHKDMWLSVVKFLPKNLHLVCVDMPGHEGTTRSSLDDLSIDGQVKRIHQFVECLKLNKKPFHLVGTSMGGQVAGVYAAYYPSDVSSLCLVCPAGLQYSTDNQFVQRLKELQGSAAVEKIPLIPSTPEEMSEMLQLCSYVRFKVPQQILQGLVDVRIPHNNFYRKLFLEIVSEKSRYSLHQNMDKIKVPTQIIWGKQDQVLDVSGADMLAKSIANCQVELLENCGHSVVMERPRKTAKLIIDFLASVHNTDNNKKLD

[4] = target: T3, Monoacylglycerol lipase ABHD6; experiment: Inhibition of human ABHD6 expressed in HEK293 cells at 1 uM pre-incubated for 10 mins before 2-AG substrate addition followed by rapid 40 fold compound dilution measured after 30 mins by HPLC method; assay type: cell-based
[5] = target: T4, Monoglyceride lipase (Homo sapiens) (UniProt Q99685); experiment: Inhibition of human MAGL expressed in HEK293 cells at 20 uM pre-incubated for 10 mins before 2-AG substrate addition by HPLC method; assay type: cell-based; how it was run: as §1
T4 sequence (whole entry): T1 sequence (Q99685 whole entry)

[6] = target: T3, Monoacylglycerol lipase ABHD6; experiment: Inhibition of human ABHD6 expressed in HEK293 cells at 1 uM pre-incubated for 10 mins before 2-AG substrate addition followed by rapid 40 fold compound dilution measured after 10 mins by HPLC method; assay type: cell-based
[7] = target: T5, Monoglyceride lipase (Mus musculus) (UniProt O35678); experiment: Inhibition of MAGL in mouse whole brain membranes at 32.5 uM incubated for 1 hr by TAMRA-FP probe based competitive activity-based protein profiling assay; assay type: cell membranes; details: Membrane; how it was run: as §2
T5 sequence (whole entry): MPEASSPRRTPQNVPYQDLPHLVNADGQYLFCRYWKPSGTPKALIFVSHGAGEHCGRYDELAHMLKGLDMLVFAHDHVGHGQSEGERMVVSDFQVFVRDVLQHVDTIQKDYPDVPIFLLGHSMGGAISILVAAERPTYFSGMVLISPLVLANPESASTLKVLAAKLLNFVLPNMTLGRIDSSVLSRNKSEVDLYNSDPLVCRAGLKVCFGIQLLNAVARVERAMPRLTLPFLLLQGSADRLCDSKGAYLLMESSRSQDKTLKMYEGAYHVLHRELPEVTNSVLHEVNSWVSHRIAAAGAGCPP

[8] = target: T6, Fatty-acid amide hydrolase 1 (Homo sapiens) (UniProt O00519); experiment: Inhibition of human FAAH expressed in COS7 cell membranes at 20 uM pre-incubated for 10 mins before [3H]-AEA substrate addition by liquid scintillation counting; details: COS-7
T6 sequence (whole entry): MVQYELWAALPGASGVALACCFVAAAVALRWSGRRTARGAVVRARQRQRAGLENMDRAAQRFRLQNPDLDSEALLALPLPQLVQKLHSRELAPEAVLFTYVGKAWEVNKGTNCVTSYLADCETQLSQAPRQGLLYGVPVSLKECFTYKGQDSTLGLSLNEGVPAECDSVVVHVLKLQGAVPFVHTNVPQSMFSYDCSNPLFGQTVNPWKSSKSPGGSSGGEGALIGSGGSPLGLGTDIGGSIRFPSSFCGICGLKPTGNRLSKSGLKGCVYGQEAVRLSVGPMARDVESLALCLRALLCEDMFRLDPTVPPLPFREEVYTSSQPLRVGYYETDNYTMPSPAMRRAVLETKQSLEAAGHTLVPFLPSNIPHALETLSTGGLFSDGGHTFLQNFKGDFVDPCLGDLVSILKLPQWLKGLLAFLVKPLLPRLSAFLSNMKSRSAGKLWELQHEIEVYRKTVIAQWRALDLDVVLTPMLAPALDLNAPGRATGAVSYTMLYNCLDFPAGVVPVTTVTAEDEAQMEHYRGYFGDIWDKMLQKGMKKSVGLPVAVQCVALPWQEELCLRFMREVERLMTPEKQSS

IC50 [1] [µM]	inhibition [2]	IC50 [3] [µM]	IC50 [4] [µM]	inhibition [5] [%]	IC50 [6] [µM]	inhibition [7]	inhibition [8] [%]	SMILES
7.94	–	–	–	–	–	–	–	Nc1cccc(Cn2nc(Oc3ccccc3)oc2=O)c1
–	Active	3.63	3.8	33	4.07	Active	41	COc1nn(Cc2cccc(N)c2)c(=O)o1
